A selection: hits, their analogues and other compounds. The true share with any hit is near 3.4%.
TAAR1 agonist = agonists of human TAAR1. Q96RJ0. 360,000 compounds, 0.99% hits. CHO RD-HGA16 TAAR1, Fluo-8 calcium fluorescence; vehicle wells 0%, saturating PEA agonist 100%. AID 624467. activation, % at 3 µM;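 active = activation above the mean activation of all test compounds in the run plus 3 SD, cut at about 38% in these data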
Target sequence (Q96RJ0 whole entry, looked up): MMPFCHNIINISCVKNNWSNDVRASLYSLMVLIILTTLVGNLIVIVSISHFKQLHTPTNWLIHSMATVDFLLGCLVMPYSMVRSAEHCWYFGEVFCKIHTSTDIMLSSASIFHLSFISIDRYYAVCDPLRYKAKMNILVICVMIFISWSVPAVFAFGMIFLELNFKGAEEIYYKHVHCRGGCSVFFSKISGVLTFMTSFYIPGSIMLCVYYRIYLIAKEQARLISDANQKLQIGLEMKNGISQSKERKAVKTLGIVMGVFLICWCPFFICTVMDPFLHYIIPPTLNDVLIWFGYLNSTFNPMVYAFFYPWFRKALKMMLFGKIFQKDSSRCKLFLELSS
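System: CHO-derived RD-HGA16 cells with stable Gα16 and human TAAR1 / Times: 17-24 h plating, Fluo-8 75 min 37 °C, 30 min RT / Technique: calcium-sensitive Fluo-8 signal, excitation 470-495, emission 515-575 nm / Measure: % activation relative to PEA EC100 response / Benchmarks: DMSO and PEA EC100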
GPR7 antagonist = human neuropeptides B/W receptor 1 antagonism | P48145 | GPR7-expressing cells, fluorescence antagonist assay | inhibition, % at 4.4 µM | 290,000 compounds, 1.1% hits | AID 1861; in the data active = inhibition above about 16%, passing the limit was not always enough;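 also: cells stimulated with the agonist NPW; 0% = agonist with vehicle and 100% = vehicle without agonist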
TRPML3 ag = agonists of human TRPML3 channel; Q8TDD5; HEK293 TRPML3-YFP, Fluo-8 calcium fluorescence; 100% = the carbachol control signal; activation, % at 3 µM; 220,000 compounds, 0.29% hits; AID 1448;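 active = activation above its plate's cutoff, the mean activation of the plate's test wells plus 3 SD, cut at about 12% in these data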;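 also: 0% = DMSO only wells and 100% = carbachol wells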
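Test system – HEK293 line with stable expression of human TRPML3-YFP channel · Control set – carbachol 87 µM final as high control (100%), DMSO as low control (0%) · Signal – Fluo-8 calcium dye fluorescence, ex 470-495, em 515-575 nm · Incubation – 1-h 37 °C dye load, 5-s basal, 120-s post-compound reads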
LANA-H2B inh = blocks KSHV LANA binding to histone H2A/H2B; Q9QR71; cell-free LANA-H2A/H2B peptide, fluorescence polarization; inhibition, % (test concentration not listed); 320,000 compounds, 0.6% hits; AID 2629; in the data active = inhibition mostly above about 10%, no sharp cut-off; inactive = mostly below about 6.7%
TRPN1 ag = zebrafish TRPN1 (NompC) channel agonism; HEK293 zebrafish TRPN1-YFP, Fluo-8 calcium fluorescence; 100% = response to 87 µM carbachol; activation, % at 3 µM; 220,000 compounds, 0.18% hits; AID 1424;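 active = activation above its plate's cutoff, the mean activation of test wells on that plate plus 3 SD, cut at about 19% in these data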;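 also: 0% = DMSO alone and 100% = 87 µM carbachol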
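Material: zebrafish TRPN1-YFP in HEK293 cells. Doses: one dose of 3 µM, 0.3% DMSO. Incubation: dye 1 h 37 °C plus 30 min RT. Measured by: intracellular calcium fluorescence with Fluo-8.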
TAAR1 antag = human TAAR1 antagonism; Q96RJ0; CHO RD-HGA16 TAAR1, Fluo-8 calcium fluorescence, antagonist; inhibition, % at 3 µM; 360,000 compounds, 1.5% hits;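 active = inhibition above a per-plate cutoff, the mean inhibition of test compounds on that plate plus 3 SD, cut at about 49% in these data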;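 also: 0% = DMSO plus EC80 beta-PEA response and 100% = DMSO alone without agonist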
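Material: RD-HGA16 CHO cells with stable hTAAR1 and Gα16; Dosing: single nominal final test compound concentration of 3 µM; Schedule: seeding 17-24 h prior, 75-min 37 °C, 30-min RT dye loading; Detection: kinetic Fluo-8 calcium fluorescence measurement; Measure: % inhibition from peak post-agonist over basal fluorescence ratio; Benchmarks: vehicle and agonist controls.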
TAAR1 ag conf = confirmation of human TAAR1 agonists. CHO RD-HGA16 TAAR1, Fluo-8 calcium fluorescence; scaled: DMSO 0%, maximal phenethylamine 100%. 2,400 compounds, 82% hits. AID 651783. shares compounds with TAAR1 agonist. activation, % at 3 µM;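 active = activation above a cutoff set at the run's mean compound activation plus 3 SD, cut at about 39% in these data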
Ga16 nonsel ag = counter-screen for TAAR1 agonists: nonselective agonists in parental cells; activation, % at 3 µM; 2,400 compounds, 50% hits; shares compounds with TAAR1 agonist; CHO-Ga16 parental, Fluo-8 calcium fluorescence; normalized to maximal ATP response, DMSO zero;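 active = activation above the run cutoff, the mean activation over all tested wells plus 3 SD, cut at about 12% in these data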;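 also: 0% = DMSO wells and 100% = maximal ATP response on the peak over basal ratio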
TAAR1 desens = counter-screen for human TAAR1 agonists: agonists that desensitize TAAR1 | 2,400 compounds, 46% hits | shares compounds with TAAR1 agonist | CHO RD-HGA16 hTAAR1, Fluo-8 calcium, beta-PEA response inhibition | inhibition, % at 3 µM;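 active = inhibition above the run cutoff, the mean inhibition of all test compounds plus 3 SD, cut at about 49% in these data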;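 also: beta-PEA stimulus applied at its EC80; loss of beta-PEA calcium signal after compound pretreatment read as receptor desensitization; 0% = DMSO with beta-PEA at EC80 and 100% = DMSO alone without agonist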
Ga16 nonsel ant = nonselective Ga16 antagonist in TAAR1 agonist counter-screen. shares compounds with TAAR1 agonist. CHO-Ga16 ATP-induced calcium, Fluo-8 fluorescence. inhibition, % at 3 µM. 2,400 compounds, 39% hits;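 active = inhibition above the plate's mean compound inhibition plus 3 SD, computed per plate, cut at about 22% in these data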;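 also: 0% = EC80 ATP with DMSO and 100% = DMSO wells without ATP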
* hit, by the source's call; · = not tested or not shown.

SMILES	TAAR1 agonist	GPR7 antagonist	TRPML3 ag	LANA-H2B inh	TRPN1 ag	TAAR1 antag	TAAR1 ag conf	Ga16 nonsel ag	TAAR1 desens	Ga16 nonsel ant
CC(C)c1ccc(NC(=O)Nc2nc(C(N)C3CCCCC3)cs2)cc1 (centres undefined)	54.5*	·	·	·	·	5.8	41.7*	28.7*	33.3	46.4*
Cc1ccn2c(CNCC3OCCc4ccccc43)c(C(=O)N3CCCCCC3)nc2c1 (centres undefined)	83.9*	-10.7	-0.2	1.9	-2.6	38.6	81.3*	4.6	71.1*	13.6
O=C(C(=O)N1CCC(CNC(=O)c2cccnc2Cl)CC1)c1cc2ccccc2o1	1.6	·	·	·	·	-29.2	·	·	·	·
Cc1cc(C)c2c(=O)n(CC(=O)Nc3ccc(Br)c(C)c3)sc2n1	85.8*	-6.0	5.7	0.2	3.7	53.5*	100.5*	67.8*	70.8*	64.0*
Cc1noc(C)c1COc1ccccc1C(=O)NNC(=O)C(C)Oc1ccccc1F (centres undefined)	0.9	·	·	1.9	·	-0.8	·	·	·	·
O=C(Nc1c(F)cc(F)cc1Br)c1cc(-c2ccco2)on1	54.6*	-9.0	-0.4	7.2	-0.1	10.1	55.9*	8.4	35.3	8.2
C/C(Nc1ccc(Cl)c(Cl)c1)=C1/CCOC1=O	1.5	·	·	·	·	-4.2	·	·	·	·
CC(C)NC(=O)c1cc(-c2cccs2)nc2ccccc12	5.9	-21.5	·	3.9	·	35.3	·	·	·	·
CC(CNC(=O)[C@@H](Cc1ccccc1)NC(=O)[C@H]1O[C@@H](n2cnc3c(=O)[nH]c(N)nc32)[C@H](O)[C@@H]1O)c1ccccc1 (some centres undefined)	·	·	·	·	·	·	·	0.8	·	2.4
CC1CCCN(c2cccc3c2S(=O)(=O)N([C@H](C)c2ccccc2)C[C@@H](COCc2ccccc2)O3)C1 (some centres undefined)	-1.0	·	·	·	·	-15.7	·	·	·	·
COc1cccc(Nc2nc(C(N)c3ccccc3Cl)cs2)n1 (centres undefined)	22.9	·	·	·	·	19.4	·	·	·	·
O=c1[nH]c(N2CCCCC2)nc2ncn(Cc3ccccc3)c12	2.0	-10.4	0.2	-4.0	2.8	-7.7	·	·	·	·
COC(=O)CC#C[C@H](C)[C@@H](NS(C)(=O)=O)C1CCCCC1	0.1	·	·	·	·	-3.4	·	·	·	·
O=C(Cc1n[nH]c(=O)[nH]c1=O)N/N=C/c1ccccc1	65.9*	4.4	-0.1	0.0	-0.2	19.1	73.9*	-0.3	55.0*	10.2
NC(=O)NC(CC(=O)NNC(=O)c1cccs1)c1ccc(Cl)cc1 (centres undefined)	3.2	·	·	3.1	·	-7.2	·	·	·	·
COc1ccc(CN2CCN(c3ccc(F)cc3)CC2)c(OC)c1OC	18.0	-11.3	0.5	-1.7	-0.4	-12.6	·	·	·	·
N=C(N)SCc1ccccc1Cl	72.3*	3.1	-0.5	-1.2	-2.0	43.5	82.2*	3.0	72.6*	11.6
CCN=C1SC(C(=O)Nc2ccc(OCC)cc2)CC(=O)N1CC (centres undefined)	23.6	-19.2	1.3	-0.7	2.8	47.1	·	·	·	·
O=C(NNc1cc(Cl)ccc1Cl)c1cccs1	0.5	-26.7	-0.3	-2.9	0.8	-5.9	·	·	·	·
CC(C)CN1CCC(CN2C(=S)NC[C@@H]2Cc2ccccc2)CC1	0.9	·	·	·	·	-17.9	·	·	·	·
O=C(N/N=C/c1ccc(O)c(O)c1)N/N=C/c1ccc(O)c(O)c1	97.5*	-0.5	·	4.4	·	27.3	83.3*	-0.7	73.2*	0.9

High-throughput results deposited in PubChem by several laboratories.
